Measured values: ChEMBL document CHEMBL4270642, “Boronic ester-linked macrocyclic lipopeptides as serine protease inhibitors targeting Escherichia coli type I signal peptidase” (Eur J Med Chem, 2018)
Converted amounts (≈) assume the structure as drawn. Square brackets hold non-standard residues; d marks the D form. Peptide text beside a SMILES is read from it. * marks the point of attachment. Benzoyl(4-(4-hexylphenyl)) = CCCCCCc1ccc(-c2ccc(C(=O)*)cc2)cc1; X1 = C[C@H](N*)B1OC2C[C@@H]3C[C@@H](C3(C)C)[C@]2(C)O1; Orn = NCCC[C@H](N)C(=O)O

Experiments:
[1] = target: Signal peptidase I (Escherichia coli K-12) (UniProt P00803); test: Inhibition of Escherichia coli type 1 signal peptidase lepB assessed as residual activity at 2.5 uM preincubated for 10 mins followed by Dabcyl-VGGTATAYGAFSRPGLE-(EDANS)-OH substrate addition measured after 2 hrs by FRET based assay (reference value: 100%)
Method in brief: (§1)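 EcLepB (about 50 nM estimated) preincubated 10 min with compound. Reaction started with Dabcyl/EDANS FRET peptide at 8 µM final (Km 20 µM). Fluorescence followed continuously at 535 nm, 22 °C, for 2 h. Cleavage rates plotted against inhibitor concentration; IC50 from non-linear regression of sigmoidal dose-response curves.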

[2] = target: Signal peptidase I (Escherichia coli K-12) (UniProt P00803); test: Inhibition of Escherichia coli type 1 signal peptidase lepB assessed as residual activity at 10 uM preincubated for 10 mins followed by Dabcyl-VGGTATAYGAFSRPGLE-(EDANS)-OH substrate addition measured after 2 hrs by FRET based assay (reference value: 100%); method in brief: as §1
[3] = system: Pseudomonas aeruginosa; test: Antibacterial activity against Pseudomonas aeruginosa PAO1 after 16 to 20 hrs by broth microdilution method; type: functional
Method in brief: (§2)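 Broth microdilution in cation-adjusted Mueller-Hinton II per EUCAST/CLSI; two-fold compound series 64 down to 0.25 µg/mL final. Inoculum from fresh colonies (non-selective agar, 18-24 h, 35 ± 2 °C), adjusted to 0.5 McFarland, diluted to about 5 × 10^5 CFU/mL final. Static incubation 16-20 h at 35 ± 2 °C; MIC read visually as complete growth inhibition against medium-only wells.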

[4] = system: Escherichia coli; test: Antibacterial activity against tolC deficient Escherichia coli CH3130 after 16 to 20 hrs by broth microdilution method; type: functional; method in brief: as §2
[5] = target: Signal peptidase I (Escherichia coli K-12) (UniProt P00803); test: Inhibition of Escherichia coli type 1 signal peptidase lepB assessed as residual activity at 0.0098 uM preincubated for 10 mins followed by Dabcyl-VGGTATAYGAFSRPGLE-(EDANS)-OH substrate addition measured after 2 hrs by FRET based assay (reference value: 100%); method in brief: as §1
[6] = system: Acinetobacter baumannii; test: Antibacterial activity against Acinetobacter baumannii ATCC 19606 after 16 to 20 hrs by broth microdilution method; type: functional; settings: ATCC 19606 = CIP 70.34 = JCM 6841; method in brief: as §2
[7] = target: Signal peptidase I (Escherichia coli K-12) (UniProt P00803); test: Inhibition of Escherichia coli type 1 signal peptidase lepB assessed as residual activity at 5 uM preincubated for 10 mins followed by Dabcyl-VGGTATAYGAFSRPGLE-(EDANS)-OH substrate addition measured after 2 hrs by FRET based assay (reference value: 100%); method in brief: as §1
[8] = Hemolytic activity in human RBC at 100 uM after 45 mins by spectrophotometric method relative to control; type: ADME, cell-based, Erythrocyte; settings: red blood cells (erythrocytes), read-out: Activity
Method in brief: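 Heparinized human blood; red cells washed three times in Tyrode buffer pH 7.4. Compound at 100 µM final with 1% DMSO and 50% RBC, shaken (250 rpm) 45 min at 37 °C. Cells pelleted (1000 × g, 10 min); supernatant haemoglobin at 540 nm. Percent lysis relative to buffer-only and 2% Triton X-100 controls.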

[9] = target: Signal peptidase I (Escherichia coli K-12) (UniProt P00803); test: Inhibition of Escherichia coli type 1 signal peptidase lepB assessed as residual activity at 0.0024 uM preincubated for 10 mins followed by Dabcyl-VGGTATAYGAFSRPGLE-(EDANS)-OH substrate addition measured after 2 hrs by FRET based assay (reference value: 100%); method in brief: as §1
[10] = target: Signal peptidase I (Escherichia coli K-12, UniProt P00803); test: Inhibition of Escherichia coli type 1 signal peptidase lepB preincubated for 10 mins followed by Dabcyl-VGGTATAYGAFSRPGLE-(EDANS)-OH substrate addition measured after 2 hrs by FRET based assay; method in brief: as §1
[11] = system: Staphylococcus aureus; test: Antibacterial activity against Staphylococcus aureus ATCC 29213 after 16 to 20 hrs by broth microdilution method; type: functional; method in brief: as §2
[12] = system: Escherichia coli; test: Antibacterial activity against Escherichia coli ATCC 25922 after 16 to 20 hrs by broth microdilution method; type: functional; method in brief: as §2
[13] = target: Signal peptidase I (Escherichia coli K-12) (UniProt P00803); test: Inhibition of Escherichia coli type 1 signal peptidase lepB assessed as residual activity at 1.25 uM preincubated for 10 mins followed by Dabcyl-VGGTATAYGAFSRPGLE-(EDANS)-OH substrate addition measured after 2 hrs by FRET based assay (reference value: 100%); method in brief: as §1
[14] = target: Signal peptidase I (Escherichia coli K-12) (UniProt P00803); test: Inhibition of Escherichia coli type 1 signal peptidase lepB assessed as residual activity at 0.3125 uM preincubated for 10 mins followed by Dabcyl-VGGTATAYGAFSRPGLE-(EDANS)-OH substrate addition measured after 2 hrs by FRET based assay (reference value: 100%); method in brief: as §1
[15] = system: Escherichia coli; test: Antibacterial activity against Escherichia coli D22 CGSG 5163 harboring Ips mutant after 16 to 20 hrs by broth microdilution method; type: functional
Method in brief: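 Broth microdilution in cation-adjusted Mueller-Hinton II broth, following EUCAST and CLSI guidelines. Two-fold series at final concentrations 64 down to 0.25 µg/mL, with medium-only and growth controls. Inoculum from fresh colonies (18-24 h, 35 °C ± 2 °C) adjusted to 0.5 McFarland, final ≈5 × 10^5 CFU/mL. Plates incubated unshaken 16-20 h at 35 °C ± 2 °C. MIC read visually as complete inhibition of growth.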

[16] = target: Signal peptidase I (Escherichia coli K-12) (UniProt P00803); test: Inhibition of Escherichia coli type 1 signal peptidase lepB assessed as residual activity at 0.0049 uM preincubated for 10 mins followed by Dabcyl-VGGTATAYGAFSRPGLE-(EDANS)-OH substrate addition measured after 2 hrs by FRET based assay (reference value: 100%); method in brief: as §1
[17] = system: Klebsiella pneumoniae; test: Antibacterial activity against Klebsiella pneumoniae ATCC 13883 after 16 to 20 hrs by broth microdilution method; type: functional; method in brief: as §2
[18] = target: Signal peptidase I (Escherichia coli K-12) (UniProt P00803); test: Inhibition of Escherichia coli type 1 signal peptidase lepB assessed as residual activity at 0.0391 uM preincubated for 10 mins followed by Dabcyl-VGGTATAYGAFSRPGLE-(EDANS)-OH substrate addition measured after 2 hrs by FRET based assay (reference value: 100%); method in brief: as §1
[19] = target: Signal peptidase I (Escherichia coli K-12) (UniProt P00803); test: Inhibition of Escherichia coli type 1 signal peptidase lepB assessed as residual activity at 0.0195 uM preincubated for 10 mins followed by Dabcyl-VGGTATAYGAFSRPGLE-(EDANS)-OH substrate addition measured after 2 hrs by FRET based assay (reference value: 100%); method in brief: as §1
[20] = target: Signal peptidase I (Escherichia coli K-12) (UniProt P00803); test: Inhibition of Escherichia coli type 1 signal peptidase lepB assessed as residual activity at 0.0012 uM preincubated for 10 mins followed by Dabcyl-VGGTATAYGAFSRPGLE-(EDANS)-OH substrate addition measured after 2 hrs by FRET based assay (reference value: 100%); method in brief: as §1
[21] = system: HepG2; test: Cytotoxicity against human HepG2 cells after 72 hrs by FMSA; type: cell-based; settings: HepG2, 72 h
Method in brief: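 HepG2 (ATCC) grown in EMEM with 10% FBS, pen/strep, 2 mM L-glutamine, used up to 20 passages. Seeded at 1000 cells/well, cultured overnight, then dosed acoustically from DMSO stocks. Eight two-fold dilutions in duplicate from top 64 or 32 µM; 72 h at 37 °C, 5% CO2. Fluorescein diacetate hydrolysis read at ex 485/em 530 nm; IC50 by non-linear regression.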

[22] = target: Signal peptidase I (Escherichia coli K-12) (UniProt P00803); test: Inhibition of Escherichia coli type 1 signal peptidase lepB assessed as residual activity at 0.0781 uM preincubated for 10 mins followed by Dabcyl-VGGTATAYGAFSRPGLE-(EDANS)-OH substrate addition measured after 2 hrs by FRET based assay (reference value: 100%); method in brief: as §1
[23] = target: Signal peptidase I (Escherichia coli K-12) (UniProt P00803); test: Inhibition of Escherichia coli type 1 signal peptidase lepB assessed as residual activity at 0.625 uM preincubated for 10 mins followed by Dabcyl-VGGTATAYGAFSRPGLE-(EDANS)-OH substrate addition measured after 2 hrs by FRET based assay (reference value: 100%); method in brief: as §1
[24] = target: Signal peptidase I (Escherichia coli K-12) (UniProt P00803); test: Inhibition of Escherichia coli type 1 signal peptidase lepB assessed as residual activity at 0.0006 uM preincubated for 10 mins followed by Dabcyl-VGGTATAYGAFSRPGLE-(EDANS)-OH substrate addition measured after 2 hrs by FRET based assay (reference value: 100%); method in brief: as §1
[25] = system: Pseudomonas aeruginosa; test: Antibacterial activity against efflux defective Pseudomonas aeruginosa PAO750 after 16 to 20 hrs by broth microdilution method; type: functional; method in brief: as §2
[26] = target: Signal peptidase I (Escherichia coli K-12) (UniProt P00803); test: Inhibition of Escherichia coli type 1 signal peptidase lepB assessed as residual activity at 0.1563 uM preincubated for 10 mins followed by Dabcyl-VGGTATAYGAFSRPGLE-(EDANS)-OH substrate addition measured after 2 hrs by FRET based assay (reference value: 100%); method in brief: as §1

Signal peptidase I (Escherichia coli K-12), sequence (P00803 whole entry): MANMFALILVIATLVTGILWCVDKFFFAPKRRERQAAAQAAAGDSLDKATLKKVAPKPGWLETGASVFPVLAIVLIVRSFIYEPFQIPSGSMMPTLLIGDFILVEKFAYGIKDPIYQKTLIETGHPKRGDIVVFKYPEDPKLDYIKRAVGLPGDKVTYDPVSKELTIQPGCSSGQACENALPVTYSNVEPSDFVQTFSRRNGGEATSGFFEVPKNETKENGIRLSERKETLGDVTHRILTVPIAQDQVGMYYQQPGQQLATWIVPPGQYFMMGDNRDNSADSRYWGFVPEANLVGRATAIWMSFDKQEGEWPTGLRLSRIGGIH
Signal peptidase I, sequence (P00803 whole entry): as above

Row | Compound | Activity [1] | Activity [2] | MIC [3] | MIC [4] | Activity [5] | MIC [6] | Activity [7] | hemolysis at 0.75 h, 100 µM [8] | Activity [9] | IC50 [10] | MIC [11] | MIC [12] | Activity [13] | Activity [14] | MIC [15] | Activity [16] | MIC [17] | Activity [18] | Activity [19] | Activity [20] | other results
1 | CCCCCCc1ccc(-c2ccc(C(=O)N[C@@H](CCCN)C(=O)N[C@H](C(=O)N[C@@H](C)C(=O)N[C@H]3Cc4cn(nn4)CCO[C@@H]4C[C@@H]5OB(O[C@@H]5C4)[C@H](C)NC3=O)[C@@H](C)O)cc2)cc1 | 27.1% | -2.5% | 64 µg/mL (≈ 72.2 µM) | 4 µg/mL (≈ 4.52 µM) | 94.3% | 8 µg/mL (≈ 9.03 µM) | 4% | 10.6% | 90.6% | 175 nM | 2 µg/mL (≈ 2.26 µM) | 16 µg/mL (≈ 18.1 µM) | 42.2% | 39.1% | 4 µg/mL (≈ 4.52 µM) | 91% | 8 µg/mL (≈ 9.03 µM) | 77.8% | 84.3% | 90.7% | IC50 [21]: 8 µM; Activity [22]: 65.2%; Activity [23]: 27.1%; Activity [24]: 95.3%; MIC [25]: 32 µg/mL (≈ 36.1 µM); Activity [26]: 57.6%
2 | CCCCCCc1ccc(-c2ccc(C(=O)N[C@@H](CCCN)C(=O)N[C@H](C(=O)N[C@@H](C)C(=O)N[C@@H](CC(N)=O)C(=O)N[C@@H](C)B3OC4C[C@@H]5C[C@@H](C5(C)C)[C@]4(C)O3)[C@@H](C)O)cc2)cc1 (some centres not stated) ({Benzoyl(4-(4-hexylphenyl))}-[Orn]TAN-X1) | -0.2% | 6.3% | 64 µg/mL (≈ 72.1 µM) | 2 µg/mL (≈ 2.25 µM) | 70.6% | 4 µg/mL (≈ 4.5 µM) | 1.8% | 11.7% | 91.9% | 17 nM | 0.025 µg/mL (≈ 0.0282 µM) | 8 µg/mL (≈ 9.01 µM) | 8.5% | 3.5% | 0.5 µg/mL (≈ 0.563 µM) | 87.3% | 2 µg/mL (≈ 2.25 µM) | 24.9% | 42.9% | 98.6% | IC50 [21]: 11.7 µM; Activity [22]: 20.5%; Activity [23]: -9.9%; Activity [24]: 114%; MIC [25]: 32 µg/mL (≈ 36 µM); Activity [26]: -1.3%
